Data on 7 molecules can be found in ChEMBL document CHEMBL4052587, “Talarazines A-E: Noncytotoxic Iron(III) Chelators from an Australian Mud Dauber Wasp-Associated Fungus, Talaromyces sp. (CMB-W045)” (J Nat Prod, 2017).

Active and inactive are the calls of the source. No cut-off for these calls is given here.

Usually IC50 stands for the midpoint of a concentration-inhibition curve. A lower IC50 goes with inhibition by little substance.

In one test the test system is Staphylococcus aureus. The experiment in a line: Growth inhibition of Staphylococcus aureus ATCC 25923 after 24 by broth micro-dilution method. Format: functional.
Regarding `CC(=O)N[C@@H](CCCN(O)C(=O)/C=C(\C)CCO)C(=O)OCC/C(C)=C/C(=O)NCCC[C@@H]1NC(=O)[C@H](CCCN(O)C(=O)/C=C(\C)CCO)NC1=O`, the IC50 is > 30 µM.
Same read-out and setting: the result for `CC(=O)N[C@@H](CCCN(O)C(=O)/C=C(\C)CCO)C(=O)OCC/C(C)=C/C(=O)NCCC[C@@H]1NC(=O)[C@H](CCCNC(=O)/C=C(\C)CCO)NC1=O` reads > 30 µM; that for `CC(=O)N[C@@H](CCCN(O)C(=O)/C=C(\C)CCO)C(=O)OCC/C(C)=C/C(=O)N(O)CCC[C@@H]1NC(=O)[C@H](CCCN(O)C(=O)/C=C(\C)CCO)NC1=O`, > 30 µM.
The same measure, in the same setting: the result for `C/C(=C\C(=O)N(O)CCC[C@@H]1NC(=O)[C@H](CCCN(O)C(=O)/C=C(\C)CCO)NC1=O)CCO` reads > 30 µM; that for `C/C(=C\C(=O)NCCC[C@@H]1NC(=O)[C@H](CCCN(O)C(=O)/C=C(\C)CCO)NC1=O)CCO`, > 30 µM; that for `C/C(=C\C(=O)NCCC[C@@H]1NC(=O)[C@H](CCCNC(=O)/C=C(\C)CCO)NC1=O)CCO`, > 30 µM.
The same measure, in the same setting: the same measure for `CC(=O)N[C@@H](CCCN(O)C(=O)/C=C(\C)CCO)C(=O)OCC/C(C)=C/C(=O)N(O)CCC[C@@H]1NC(=O)[C@H](CCCNC(=O)/C=C(\C)CCO)NC1=O`: > 30 µM.

Another test concerns Escherichia coli. In words: Growth inhibition of Escherichia coli ATCC 25922 after 24 by broth micro-dilution method. In kind it is functional. A general note: Broth dilution looks for growth in wells or tubes with falling amounts of substance.
For the molecule `CC(=O)N[C@@H](CCCN(O)C(=O)/C=C(\C)CCO)C(=O)OCC/C(C)=C/C(=O)NCCC[C@@H]1NC(=O)[C@H](CCCN(O)C(=O)/C=C(\C)CCO)NC1=O`, the IC50 is > 30 µM.
Regarding `CC(=O)N[C@@H](CCCN(O)C(=O)/C=C(\C)CCO)C(=O)OCC/C(C)=C/C(=O)NCCC[C@@H]1NC(=O)[C@H](CCCNC(=O)/C=C(\C)CCO)NC1=O`, the concentration for half-maximal inhibition (IC50) is > 30 µM.
Still for that read-out and setting: the result for `CC(=O)N[C@@H](CCCN(O)C(=O)/C=C(\C)CCO)C(=O)OCC/C(C)=C/C(=O)N(O)CCC[C@@H]1NC(=O)[C@H](CCCN(O)C(=O)/C=C(\C)CCO)NC1=O` reads > 30 µM; that for `C/C(=C\C(=O)N(O)CCC[C@@H]1NC(=O)[C@H](CCCN(O)C(=O)/C=C(\C)CCO)NC1=O)CCO`, > 30 µM.
The same measure, in the same setting: the result for `C/C(=C\C(=O)NCCC[C@@H]1NC(=O)[C@H](CCCN(O)C(=O)/C=C(\C)CCO)NC1=O)CCO` reads > 30 µM.
On the same count and under the same terms, the same measure for `C/C(=C\C(=O)NCCC[C@@H]1NC(=O)[C@H](CCCNC(=O)/C=C(\C)CCO)NC1=O)CCO`: > 30 µM; for `CC(=O)N[C@@H](CCCN(O)C(=O)/C=C(\C)CCO)C(=O)OCC/C(C)=C/C(=O)N(O)CCC[C@@H]1NC(=O)[C@H](CCCNC(=O)/C=C(\C)CCO)NC1=O`: > 30 µM.

In the next test the test system is Pseudomonas aeruginosa. In words: Growth inhibition of Pseudomonas aeruginosa ATCC 27853 after 24 by broth micro-dilution method. Format: functional.
As to `CC(=O)N[C@@H](CCCN(O)C(=O)/C=C(\C)CCO)C(=O)OCC/C(C)=C/C(=O)NCCC[C@@H]1NC(=O)[C@H](CCCN(O)C(=O)/C=C(\C)CCO)NC1=O`, the IC50 was > 30 µM.
With `CC(=O)N[C@@H](CCCN(O)C(=O)/C=C(\C)CCO)C(=O)OCC/C(C)=C/C(=O)NCCC[C@@H]1NC(=O)[C@H](CCCNC(=O)/C=C(\C)CCO)NC1=O`, the half-maximal inhibitory concentration (IC50) was > 30 µM.
On to `CC(=O)N[C@@H](CCCN(O)C(=O)/C=C(\C)CCO)C(=O)OCC/C(C)=C/C(=O)N(O)CCC[C@@H]1NC(=O)[C@H](CCCN(O)C(=O)/C=C(\C)CCO)NC1=O`, for which the half-maximal inhibitory concentration (IC50) was > 30 µM.
Still for that read-out and setting: the same measure for `C/C(=C\C(=O)N(O)CCC[C@@H]1NC(=O)[C@H](CCCN(O)C(=O)/C=C(\C)CCO)NC1=O)CCO`: > 30 µM.
On to `C/C(=C\C(=O)NCCC[C@@H]1NC(=O)[C@H](CCCN(O)C(=O)/C=C(\C)CCO)NC1=O)CCO`, for which the IC50 was > 30 µM.
For `C/C(=C\C(=O)NCCC[C@@H]1NC(=O)[C@H](CCCNC(=O)/C=C(\C)CCO)NC1=O)CCO`, the 50% inhibitory concentration (IC50) is > 30 µM.
On the same count and under the same terms, the result for `CC(=O)N[C@@H](CCCN(O)C(=O)/C=C(\C)CCO)C(=O)OCC/C(C)=C/C(=O)N(O)CCC[C@@H]1NC(=O)[C@H](CCCNC(=O)/C=C(\C)CCO)NC1=O` reads > 30 µM.

The next test deals with Candida albicans. The experiment in a line: Growth inhibition of Candida albicans ATCC 90028 after 48 by broth micro-dilution method. Format: functional.
Turning to `CC(=O)N[C@@H](CCCN(O)C(=O)/C=C(\C)CCO)C(=O)OCC/C(C)=C/C(=O)NCCC[C@@H]1NC(=O)[C@H](CCCN(O)C(=O)/C=C(\C)CCO)NC1=O`, the IC50 is > 30 µM.
On the same count and under the same terms, the same measure for `CC(=O)N[C@@H](CCCN(O)C(=O)/C=C(\C)CCO)C(=O)OCC/C(C)=C/C(=O)NCCC[C@@H]1NC(=O)[C@H](CCCNC(=O)/C=C(\C)CCO)NC1=O`: > 30 µM.
On the same count and under the same terms, the same measure for `CC(=O)N[C@@H](CCCN(O)C(=O)/C=C(\C)CCO)C(=O)OCC/C(C)=C/C(=O)N(O)CCC[C@@H]1NC(=O)[C@H](CCCN(O)C(=O)/C=C(\C)CCO)NC1=O`: > 30 µM; for `C/C(=C\C(=O)N(O)CCC[C@@H]1NC(=O)[C@H](CCCN(O)C(=O)/C=C(\C)CCO)NC1=O)CCO`: > 30 µM; for `C/C(=C\C(=O)NCCC[C@@H]1NC(=O)[C@H](CCCN(O)C(=O)/C=C(\C)CCO)NC1=O)CCO`: > 30 µM.
In the case of `C/C(=C\C(=O)NCCC[C@@H]1NC(=O)[C@H](CCCNC(=O)/C=C(\C)CCO)NC1=O)CCO`, the IC50 was > 30 µM.
Same read-out and setting: the same measure for `CC(=O)N[C@@H](CCCN(O)C(=O)/C=C(\C)CCO)C(=O)OCC/C(C)=C/C(=O)N(O)CCC[C@@H]1NC(=O)[C@H](CCCNC(=O)/C=C(\C)CCO)NC1=O`: > 30 µM.

Test system in the next test: not listed separately
In words: Metal chelating activity of the compound assessed as fluorescence recovery of calcein-Fe3 complex formation up to 10 uM measured after overnight incubation by CAFe based fluorescence spectrophotometry. The essentials:
(§1)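 Competition assay between the test chelator and a calcein–Fe(III) complex. Calcein is a fluorescent chelator with high Fe(III) affinity, and Fe(III) coordination quenches its fluorescence stoichiometrically. Relative Fe(III) affinity is inferred from the competing equilibrium, read as change in calcein fluorescence.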
For `CC(=O)N[C@@H](CCCN(O)C(=O)/C=C(\C)CCO)C(=O)OCC/C(C)=C/C(=O)N(O)CCC[C@@H]1NC(=O)[C@H](CCCN(O)C(=O)/C=C(\C)CCO)NC1=O`, the result was Active.
Take `C/C(=C\C(=O)N(O)CCC[C@@H]1NC(=O)[C@H](CCCN(O)C(=O)/C=C(\C)CCO)NC1=O)CCO`: the outcome was Active.

Test system in a further test: not listed separately
The experiment in a line: Metal chelating activity of the compound assessed as fluorescence recovery of calcein-Fe3 complex formation up to 40 uM measured after overnight incubation by CAFe based fluorescence spectrophotometry. The essentials: as §1
On to `CC(=O)N[C@@H](CCCN(O)C(=O)/C=C(\C)CCO)C(=O)OCC/C(C)=C/C(=O)N(O)CCC[C@@H]1NC(=O)[C@H](CCCN(O)C(=O)/C=C(\C)CCO)NC1=O`, for which the outcome was Active.
The same measure, in the same setting: the result for `C/C(=C\C(=O)N(O)CCC[C@@H]1NC(=O)[C@H](CCCN(O)C(=O)/C=C(\C)CCO)NC1=O)CCO` reads “Active”.

The test system of the next test is KB 3-1. The experiment in a line: Cytotoxicity against human KB-3-1 cells assessed as reduction in cell viability up to 30 uM after 68 hrs by MTT assay. In kind it is functional, cell-based. On the technique in general: Tetrazolium assays rely on reduction of a dye to a coloured formazan, in cell work by metabolically active cells.
Consider `CC(=O)N[C@@H](CCCN(O)C(=O)/C=C(\C)CCO)C(=O)OCC/C(C)=C/C(=O)NCCC[C@@H]1NC(=O)[C@H](CCCN(O)C(=O)/C=C(\C)CCO)NC1=O`, for which the outcome was inactive.
As to `CC(=O)N[C@@H](CCCN(O)C(=O)/C=C(\C)CCO)C(=O)OCC/C(C)=C/C(=O)NCCC[C@@H]1NC(=O)[C@H](CCCNC(=O)/C=C(\C)CCO)NC1=O`, the result was inactive.
Same read-out and setting: the same measure for `CC(=O)N[C@@H](CCCN(O)C(=O)/C=C(\C)CCO)C(=O)OCC/C(C)=C/C(=O)N(O)CCC[C@@H]1NC(=O)[C@H](CCCN(O)C(=O)/C=C(\C)CCO)NC1=O`: “inactive”.
As for `C/C(=C\C(=O)N(O)CCC[C@@H]1NC(=O)[C@H](CCCN(O)C(=O)/C=C(\C)CCO)NC1=O)CCO`, the result was inactive.
With `C/C(=C\C(=O)NCCC[C@@H]1NC(=O)[C@H](CCCN(O)C(=O)/C=C(\C)CCO)NC1=O)CCO`, the result was inactive.
Same read-out and setting: the result for `C/C(=C\C(=O)NCCC[C@@H]1NC(=O)[C@H](CCCNC(=O)/C=C(\C)CCO)NC1=O)CCO` reads “inactive”.
Same read-out and setting: the result for `CC(=O)N[C@@H](CCCN(O)C(=O)/C=C(\C)CCO)C(=O)OCC/C(C)=C/C(=O)N(O)CCC[C@@H]1NC(=O)[C@H](CCCNC(=O)/C=C(\C)CCO)NC1=O` reads “inactive”.

Another test concerns SW-620. In words: Cytotoxicity against human SW620 cells assessed as reduction in cell viability up to 30 uM after 68 hrs by MTT assay. Format: functional, cell-based.
Consider `CC(=O)N[C@@H](CCCN(O)C(=O)/C=C(\C)CCO)C(=O)OCC/C(C)=C/C(=O)NCCC[C@@H]1NC(=O)[C@H](CCCN(O)C(=O)/C=C(\C)CCO)NC1=O`, for which the result was inactive.
Regarding `CC(=O)N[C@@H](CCCN(O)C(=O)/C=C(\C)CCO)C(=O)OCC/C(C)=C/C(=O)NCCC[C@@H]1NC(=O)[C@H](CCCNC(=O)/C=C(\C)CCO)NC1=O`, the result was inactive.
On the same count and under the same terms, the same measure for `CC(=O)N[C@@H](CCCN(O)C(=O)/C=C(\C)CCO)C(=O)OCC/C(C)=C/C(=O)N(O)CCC[C@@H]1NC(=O)[C@H](CCCN(O)C(=O)/C=C(\C)CCO)NC1=O`: “inactive”; for `C/C(=C\C(=O)N(O)CCC[C@@H]1NC(=O)[C@H](CCCN(O)C(=O)/C=C(\C)CCO)NC1=O)CCO`: “inactive”; for `C/C(=C\C(=O)NCCC[C@@H]1NC(=O)[C@H](CCCN(O)C(=O)/C=C(\C)CCO)NC1=O)CCO`: “inactive”.
Same read-out and setting: the same measure for `C/C(=C\C(=O)NCCC[C@@H]1NC(=O)[C@H](CCCNC(=O)/C=C(\C)CCO)NC1=O)CCO`: “inactive”; for `CC(=O)N[C@@H](CCCN(O)C(=O)/C=C(\C)CCO)C(=O)OCC/C(C)=C/C(=O)N(O)CCC[C@@H]1NC(=O)[C@H](CCCNC(=O)/C=C(\C)CCO)NC1=O`: “inactive”.

In a further test the test system is NCI-H460. In words: Cytotoxicity against human NCI-H460 cells assessed as reduction in cell viability up to 30 uM after 68 hrs by MTT assay. Format: functional, cell-based.
`CC(=O)N[C@@H](CCCN(O)C(=O)/C=C(\C)CCO)C(=O)OCC/C(C)=C/C(=O)NCCC[C@@H]1NC(=O)[C@H](CCCN(O)C(=O)/C=C(\C)CCO)NC1=O`: the outcome was inactive.
For `CC(=O)N[C@@H](CCCN(O)C(=O)/C=C(\C)CCO)C(=O)OCC/C(C)=C/C(=O)NCCC[C@@H]1NC(=O)[C@H](CCCNC(=O)/C=C(\C)CCO)NC1=O`, the outcome was inactive.
Turning to `CC(=O)N[C@@H](CCCN(O)C(=O)/C=C(\C)CCO)C(=O)OCC/C(C)=C/C(=O)N(O)CCC[C@@H]1NC(=O)[C@H](CCCN(O)C(=O)/C=C(\C)CCO)NC1=O`, the result was inactive.
As to `C/C(=C\C(=O)N(O)CCC[C@@H]1NC(=O)[C@H](CCCN(O)C(=O)/C=C(\C)CCO)NC1=O)CCO`, the outcome was inactive.
Still for that read-out and setting: the same measure for `C/C(=C\C(=O)NCCC[C@@H]1NC(=O)[C@H](CCCN(O)C(=O)/C=C(\C)CCO)NC1=O)CCO`: “inactive”; for `C/C(=C\C(=O)NCCC[C@@H]1NC(=O)[C@H](CCCNC(=O)/C=C(\C)CCO)NC1=O)CCO`: “inactive”; for `CC(=O)N[C@@H](CCCN(O)C(=O)/C=C(\C)CCO)C(=O)OCC/C(C)=C/C(=O)N(O)CCC[C@@H]1NC(=O)[C@H](CCCNC(=O)/C=C(\C)CCO)NC1=O`: “inactive”.
